Test results reported in ChEMBL document CHEMBL4049439, “Synthesis and Characterization of Tetrahydropyran-Based Bacterial Topoisomerase Inhibitors with Antibacterial Activity against Gram-Negative Bacteria” (J Med Chem, 2017).
pIC50: −log10 of the molar value. Values after ≈ are worked out from the molar mass of the structure shown. Active and inactive are the calls of the source. No cut-off for these calls is given here.

How the values were obtained:
Escherichia coli [1] = test: Antibacterial activity against Escherichia coli MG1655 harboring rfac deletion mutant by CLSI broth microdilution method; format: functional; conditions: K-12 substr. MG1655
How it was run: (§1)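 MIC (μg/mL) measured against engineered derivatives of E. coli MG1655. ΔrfaC has truncated LPS (raised permeability). ΔtolC lacks the outer-membrane TolC efflux component. ΔacrAB lacks the AcrAB efflux system of the cytoplasmic membrane.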

Escherichia coli [2] = test: Ratio of MIC for wild-type Escherichia coli MG1655 to MIC for Escherichia coli MG1655 harboring tolC deletion mutant; format: functional, K-12 substr. MG1655
How it was run: (§2)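 Fold change in MIC for each MG1655 derivative (ΔacrAB, ΔrfaC, ΔtolC) relative to the MIC measured on wild-type E. coli MG1655, with both MICs in μg/mL.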

Rattus norvegicus [3] = test: Dose normalized unbound AUC in Wistar rat at 1 mg/kg, iv by LC-MS/MS analysis; format: ADME, organism-based; conditions: in vivo
How it was run: (§3)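 Rats dosed iv at 10 mg/kg or 1 mg/kg. Dose-normalized AUC (μg·h/(mL·dose)) and its unbound counterpart derived via fraction unbound. Clearance, unbound clearance, Vdss and half-life also derived.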

[4] = Inhibition of wild-type Acinetobacter baumannii DNA gyrase supercoiling activity using relaxed pBR322 DNA as substrate by ethidium bromide based agarose gel electrophoresis
[5] = Volume of distribution at steady state in Wistar rat at 1 mg/kg, iv by LC-MS/MS analysis; format: ADME, organism-based; conditions: in vivo, read-out: Vdss
How it was run: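 Rats received a single intravenous dose of 10 or 1 mg/kg depending on the compound. Clearance, unbound clearance, Vdss, terminal half-life and dose-normalized AUC were derived from plasma exposure, with unbound fraction (fu) reported for this species.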

Escherichia coli [6] = test: Ratio of MIC for wild-type Escherichia coli MG1655 to MIC for Escherichia coli MG1655 harboring rfac deletion mutant; format: functional, K-12 substr. MG1655; how it was run: as §2
Acinetobacter baumannii = test: Antibacterial activity against fluoroquinolone-resistant Acinetobacter baumannii T6474 by CLSI broth microdilution method; format: functional
[7] = Terminal half-life in Wistar rat at 1 mg/kg, iv by LC-MS/MS analysis; format: ADME, organism-based; conditions: in vivo, read-out: beta t1/2 (converted); how it was run: as §3
[8] = Inhibition of wild-type Pseudomonas aeruginosa DNA topoisomerase-4 mediated supercoiled pBR322 DNA relaxation by ethidium bromide based agarose gel electrophoresis
[9] = Inhibition of wild-type Pseudomonas aeruginosa DNA gyrase supercoiling activity using relaxed pBR322 DNA as substrate by ethidium bromide based agarose gel electrophoresis
[10] = Lipophilicity, log D of the compound at pH 7.4; format: physicochemical; conditions: buffer
[11] = Fraction unbound in Wistar rat plasma at 1 mg/kg, iv by rapid equilibrium dialysis; format: ADME, organism-based; how it was run: as §3
[12] = Inhibition of wild-type Acinetobacter baumannii DNA topoisomerase-4 mediated supercoiled pBR322 DNA relaxation by ethidium bromide based agarose gel electrophoresis
Rattus norvegicus [13] = test: Unbound clearance in Wistar rat at 1 mg/kg, iv by LC-MS/MS analysis; format: ADME, organism-based; conditions: in vivo; how it was run: as §3
[14] = Clearance in Wistar rat at 1 mg/kg, iv by LC-MS/MS analysis; format: ADME, organism-based; conditions: in vivo; how it was run: as §3
Escherichia coli [15] = test: Ratio of MIC for wild-type Escherichia coli MG1655 to MIC for Escherichia coli MG1655 harboring AcrAB deletion mutant; format: functional, K-12 substr. MG1655; how it was run: as §2
Escherichia coli [16] = test: Antibacterial activity against Escherichia coli MG1655 harboring AcrAB deletion mutant by CLSI broth microdilution method; format: functional; conditions: K-12 substr. MG1655; how it was run: as §1
Escherichia coli [17] = test: Antibacterial activity against wild-type Escherichia coli MG1655 by CLSI broth microdilution method; format: functional; conditions: K-12 substr. MG1655
How it was run: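 MIC (μg/mL) determined on wild-type E. coli MG1655, the parent of isogenic strains with truncated LPS or deleted TolC or AcrAB efflux.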

Rattus norvegicus [18] = test: Dose normalized AUC in Wistar rat at 1 mg/kg, iv by LC-MS/MS analysis; format: ADME, organism-based; conditions: in vivo
Escherichia coli [19] = test: Antibacterial activity against Escherichia coli MG1655 harboring tolC deletion mutant by CLSI broth microdilution method; format: functional; conditions: K-12 substr. MG1655; how it was run: as §1
[20] = Terminal half-life in NMRI mouse at 10 mg/kg, iv by LC-MS/MS analysis; format: ADME, organism-based; conditions: in vivo, read-out: beta t1/2 (converted)
How it was run: (§4)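 Mice dosed iv at 10 mg/kg or sc at 120 mg/kg. AUC normalized to dose (μg·h/(mL·dose)). Unbound AUC derived using fraction unbound. Clearance, Vdss and terminal half-life also derived.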

Klebsiella pneumoniae [21] = test: Antibacterial activity against Klebsiella pneumoniae ATCC 43816 infected in cyclophosphamide-induced neutropenic NMRI mouse model assessed as reduction in colony forming units in thighs at 30 mg/kg, sc treated 2 hrs post infection measured 5.5 hrs post dose; format: functional, organism-based
How it was run: (§5)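 Neutropenic murine thigh infection with a K. pneumoniae strain, single subcutaneous dose. Thigh CFU read 7.5 h post-infection (5.5 h after treatment, covering the dosing interval). Net log change computed against CFU at start of treatment.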

Staphylococcus aureus [22] = test: Antibacterial activity against methicillin-sensitive Staphylococcus aureus A-1178 by CLSI broth microdilution method; format: functional
Staphylococcus aureus [23] = test: Antibacterial activity against methicillin/quinolone-resistant Staphylococcus aureus A-1171 infected in cyclophosphamide-induced neutropenic NMRI mouse model assessed as log reduction in colony forming units in thighs at 40 mg/kg, sc treated 2 hrs post infection measured 22 hrs post dose; format: functional
How it was run: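 Neutropenic murine thigh infection with MRSA. A single subcutaneous dose of 40 mg/kg was given. Thigh CFU were counted 24 h postinfection (22 h post-treatment). The net change in bacterial load is given in log units relative to CFU at the start of treatment.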

Mus musculus [24] = test: Dose normalized AUC in NMRI mouse at 10 mg/kg, iv by LC-MS/MS analysis; format: ADME, organism-based; conditions: in vivo
[25] = Fraction unbound in NMRI mouse at 10 mg/kg, iv by rapid equilibrium dialysis; format: ADME, organism-based; conditions: plasma; how it was run: as §4
Klebsiella pneumoniae [26] = test: Antibacterial activity against Klebsiella pneumoniae ATCC 43816 infected in cyclophosphamide-induced neutropenic NMRI mouse model assessed as log reduction in colony forming units in thighs at 90 mg/kg, sc treated 2 hrs post infection measured 5.5 hrs post dose; format: functional; how it was run: as §5
[27] = Inhibition of wild-type Escherichia coli DNA topoisomerase-4 mediated supercoiled pBR322 DNA relaxation by ethidium bromide based agarose gel electrophoresis
Staphylococcus aureus [28] = test: Antibacterial activity against methicillin/quinolone-resistant Staphylococcus aureus A-1171 by CLSI broth microdilution method; format: functional
Klebsiella pneumoniae [29] = test: Antibacterial activity against Klebsiella pneumoniae ATCC 43816 by CLSI broth microdilution method; format: functional
Pseudomonas aeruginosa = test: Antibacterial activity against Pseudomonas aeruginosa ATCC 27853 by CLSI broth microdilution method; format: functional
Staphylococcus aureus [30] = test: Antibacterial activity against Staphylococcus aureus ATCC 29213 by CLSI broth microdilution method; format: functional
[31] = Inhibition of wild-type Escherichia coli DNA gyrase supercoiling activity using relaxed pBR322 DNA as substrate by ethidium bromide based agarose gel electrophoresis
[32] = Volume of distribution at steady state in NMRI mouse at 10 mg/kg, iv by LC-MS/MS analysis; format: ADME, organism-based; conditions: in vivo, read-out: Vdss
How it was run: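 Mice received a single dose of 10 mg/kg intravenously, or 120 mg/kg subcutaneously for one compound. Clearance, Vdss, half-life, unbound fraction and dose-normalized AUC were derived from plasma exposure.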

Mus musculus [33] = test: Dose normalized unbound AUC in NMRI mouse at 10 mg/kg, iv by LC-MS/MS analysis; format: ADME, organism-based; conditions: in vivo; how it was run: as §4
Staphylococcus aureus [34] = test: Antibacterial activity against methicillin-sensitive Staphylococcus aureus A-1178 infected in cyclophosphamide-induced neutropenic NMRI mouse model assessed as log reduction in colony forming units in thighs at 40 mg/kg, sc treated 2 hrs post infection measured 22 hrs post dose; format: functional
How it was run: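 Neutropenic mouse thigh model infected with a methicillin-sensitive S. aureus strain, subcutaneous dosing. Thigh CFU measured 24 h post-infection (22 h post-treatment). Net log reduction given against CFU at treatment start.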

Escherichia coli [35] = test: Antibacterial activity against wild-type Escherichia coli ATCC 25922 by CLSI broth microdilution method; format: functional

**Q.** What does the source list for `COc1ccc2ncc(F)c(C[C@H](O)[C@@H]3CC[C@@H](NCc4ccc5c(n4)NC(=O)CO5)CO3)c2n1`?
**A.** MIC (Escherichia coli [1]): 0.031 µg/mL (≈ 0.0641 µM); Ratio (Escherichia coli [2]): 100; fAUC/dose (Rattus norvegicus [3]): 39 µg·h/mL; pIC50 [4]: 6.90; Vd [5]: 2.5 L/kg; Ratio (Escherichia coli [6]): 16; MIC (Acinetobacter baumannii): 0.125 µg/mL (≈ 0.259 µM); half-life [7]: 1.3 h; pIC50 [8]: 6.90; pIC50 [9]: 6.90; logD [10]: 2; fraction unbound [11]: 0.086; pIC50 [12]: 6.90; CL free (Rattus norvegicus [13]): 430 mL/min/kg; clearance [14]: 37 mL/min/kg; Ratio (Escherichia coli [15]): 100; MIC (Escherichia coli [16]): 0.004 µg/mL (≈ 0.00827 µM); MIC (Escherichia coli [17]): 0.5 µg/mL (≈ 1.03 µM); AUC/dose (Rattus norvegicus [18]): 457 ng·h/mL; MIC (Escherichia coli [19]): 0.004 µg/mL (≈ 0.00827 µM)

**Q.** What does the source list for `COc1ccc2ncc(F)c(CC(N)[C@@H]3CC[C@@H](NCc4ccc5c(n4)NC(=O)CO5)CO3)c2n1` (mixture of isomers)?
**A.** half-life [20]: 1.2 h; Activity (Klebsiella pneumoniae [21]): inactive; MIC (Staphylococcus aureus [22]): 0.06 µg/mL; Activity (Staphylococcus aureus [23]): 1 log10CFU; AUC/dose (Mus musculus [24]): 260 ng·h/mL; pIC50 [4]: 6.90; MIC (Acinetobacter baumannii): 0.25 µg/mL; fraction unbound [25]: 0.154; pIC50 [8]: 7.52; pIC50 [9]: 7.52; Activity (Klebsiella pneumoniae [26]): 1 log10CFU; pIC50 [12]: 7.52; pIC50 [27]: 7.52; MIC (Staphylococcus aureus [28]): 0.03 µg/mL; MIC (Klebsiella pneumoniae [29]): 0.125 µg/mL; MIC (Pseudomonas aeruginosa): 4 µg/mL; MIC (Staphylococcus aureus [30]): 0.03 µg/mL; pIC50 [31]: 6.90; Vd [32]: 6 L/kg; fAUC/dose (Mus musculus [33]): 40 µg·h/mL; Activity (Staphylococcus aureus [34]): 2 log10CFU; MIC (Escherichia coli [35]): 0.25 µg/mL
